# Where two headings read alike, the source gives them in different places.
# Legend:
# [1] = system: Oatp1b2; assay: qRT-PCR mRNA expression in rat liver after 7 days of dosing; type: in vivo; settings: after multiple doses
# Procedure, shortened: (§1)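 Rats (n = 6/group) gavaged daily for 7 days with test compound: 2.5 or 1 mg/kg in 0.5% CMC-Na, or 100 mg/kg in 0.5% CMC-Na with 5% DMSO. Liver and intestine harvested under chloral hydrate and stored at −80 °C. TRNzol RNA extraction; 1 μg RNA reverse-transcribed. qPCR: 95 °C 15 min, then 40 cycles of 95 °C 10 s/60 °C 32 s. […] reference; 2^−ΔΔCT.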
# [2] = system: P-gp; assay: qRT-PCR mRNA expression in rat liver and intestine after 7 days of dosing; type: in vivo; settings: after multiple doses
# Procedure, shortened: as §1
# [3] = in vivo; type: in vivo, Sprague-Dawley (SD) rats; settings: for AUC(0-t): AUC0–t; for AUC(0-inf): AUC0–∞; for MRT last: MRT0–t; for MRT inf: MRT0–∞; for half-life: t1/2, rats
# [4] = ref Chen et al., 2021, Zhang et al.; cited from earlier work
# [5] = system: Ugt1a7; assay: qRT-PCR mRNA expression in rat liver and intestine after 7 days of dosing; type: in vivo; settings: either the liver or the intestine of rats, after multiple doses
# Procedure, shortened: as §1
# [6] = Stability of analytes in rat plasma; type: physicochemical; settings: n = 6
# [7] = system: patients with advanced HCC; settings: ref Llovet et al., 2008, cited from earlier work
# [8] = ref Lathia et al., 2006; cited from earlier work
# [9] = system: Ugt2b7; assay: qRT-PCR mRNA expression in rat liver and intestine after 7 days of dosing; type: in vivo; settings: after administration for seven consecutive days
# Procedure, shortened: as §1
# [10] = type: in vivo, Sprague-Dawley (SD) rats; settings: for AUC(0-t): AUC0–t; for AUC(0-t) / Cmax / MRT last / MRT inf / Tmax / half-life / CLz / Vz: n = 6; for MRT last: MRT0–t; for MRT inf: MRT0–∞; for half-life: t1/2, rats
# [11] = Sprague-Dawley, rat, in vivo, po, 1 mg/kg, rats, henagliflozin 1 mg/kg after sorafenib 100 mg/kg for 7 consecutive days, n = 6
# [12] = Sprague-Dawley, rat, in vivo, po, 1 mg/kg, rats, henagliflozin 1 mg/kg oral, alone, n = 6
# [13] = rats, henagliflozin 1 mg/kg after sorafenib 100 mg/kg for 7 consecutive days, n = 6
# [14] = rats, henagliflozin and sorafenib, versus control group
# [15] = Autosampler (15 °C) for 6 h, nominal 10 ng/mL
# [16] = Autosampler (15 °C) for 6 h, nominal 800 ng/mL
# [17] = Autosampler (15 °C) for 6 h, nominal 1,500 ng/mL
# [18] = Room temperature for 4 h, nominal 10 ng/mL
# [19] = Room temperature for 4 h, nominal 800 ng/mL
# [20] = Room temperature for 4 h, nominal 1,500 ng/mL
# [21] = Three freeze–thaw cycles (−80 °C to 25 °C), nominal 10 ng/mL
# [22] = Three freeze–thaw cycles (−80 °C to 25 °C), nominal 800 ng/mL
# [23] = Three freeze–thaw cycles (−80 °C to 25 °C), nominal 1,500 ng/mL
# [24] = −80 °C for 30 days, nominal 10 ng/mL
# [25] = −80 °C for 30 days, nominal 800 ng/mL
# [26] = −80 °C for 30 days, nominal 1,500 ng/mL
# [27] = Sprague-Dawley, rat, plasma, po, 100 mg/kg, rats, sorafenib 100 mg/kg after empagliflozin […] for 7 consecutive days
# [28] = Sprague-Dawley, rat, plasma, po, 100 mg/kg, rats, sorafenib 100 mg/kg after henagliflozin 1 mg/kg for 7 consecutive days
# [29] = Sprague-Dawley, rat, plasma, po, 100 mg/kg, rats, sorafenib 100 mg/kg by gavage, alone
# [30] = rats, after empagliflozin, versus sorafenib alone group
# [31] = rats, coadministered with henagliflozin, versus sorafenib alone
# [32] = rats, sorafenib 100 mg/kg after empagliflozin […] for 7 consecutive days
# [33] = rats, sorafenib 100 mg/kg after henagliflozin 1 mg/kg for 7 consecutive days
# [34] = rats, sorafenib 100 mg/kg by gavage, alone
smiles,measurement,setting,value
CCOc1ccc(Cc2cc([C@@]34OC[C@@](CO)(O3)[C@@H](O)[C@H](O)[C@H]4O)ccc2Cl)cc1F [Henagliflozin],decrease of mRNA expression of Oatp1b2,[1],38.4%
same,decrease of mRNA expression of P-gp,[2]; rat intestine,43.2%
same,decrease of mRNA expression of P-gp,[2]; rat liver,27.1%
same,AUC(0-t),[3]; [11],3450 ng·h/mL
same,AUC(0-t),[3]; [12],1920 ng·h/mL
same,AUC(0-inf),[3]; [11],3460 ng·h/mL
same,AUC(0-inf),[3]; [12],1950 ng·h/mL
same,Cmax,"[3]; Sprague-Dawley, rat, in vivo, po, 1 mg/kg, Cmax, rats, henagliflozin 1 mg/kg oral, alone, n = 6",197 ± 36.9 ng/mL
same,MRT last,[3]; [11],9.36 ± 3.63 h
same,MRT last,[3]; [12],7.84 ± 1.68 h
same,MRT inf,[3]; [11],9.49 ± 3.57 h
same,MRT inf,[3]; [12],8.49 ± 2.86 h
same,Tmax,[3]; [11],1.33 ± 1.36 h
same,Tmax,[3]; [12],3.25 ± 1.67 h
same,half-life,"[3]; Sprague-Dawley, rat, in vivo, po, 1 mg/kg, henagliflozin 1 mg/kg after sorafenib 100 mg/kg for 7 consecutive days, n = 6",5.1 ± 1.31 h
same,half-life,"[3]; Sprague-Dawley, rat, in vivo, po, 1 mg/kg, henagliflozin 1 mg/kg oral, alone, n = 6",5.11 ± 3.62 h
same,CLz,[3]; [13],5 ± 0.83 mL/min/kg
same,Vz,[3]; [13],2.25 ± 0.77 L/kg
same,CLz,"[3]; rats, henagliflozin 1 mg/kg oral, alone, n = 6",8.83 ± 1.7 mL/min/kg
same,"differences in Tmax, t1/2, Vz/F, MRT0–t and MRT0–∞ of henagliflozin","[3]; rats, henagliflozin and sorafenib versus control",no significant differences
same,increase of AUC0–t of henagliflozin,[3]; [14],79.1%
same,increase of AUC0–∞ of henagliflozin,[3]; [14],77.7%
same,eliminated by the fecal route,[4],50%
same,eliminated by the renal route,[4],30%
same,change in the expression of Ugt1a7,[5],no significant change
same,Stability: Accuracy (RE%),[6]; [15],−4.33%
same,Stability: Mean ± SD measured concentration,[6]; [15],9.57 ± 0.87 ng/mL
same,Stability: Accuracy (RE%),[6]; [16],−1.90%
same,Stability: Mean ± SD measured concentration,[6]; [16],784.83 ± 31.98 ng/mL
same,Stability: Accuracy (RE%),[6]; [17],−4.22%
same,Stability: Mean ± SD measured concentration,[6]; [17],"1,436.67 ± 29.44 ng/ml"
same,Stability: Accuracy (RE%),[6]; [18],−0.28%
same,Stability: Mean ± SD measured concentration,[6]; [18],9.97 ± 0.73 ng/mL
same,Stability: Accuracy (RE%),[6]; [19],−4.63%
same,Stability: Mean ± SD measured concentration,[6]; [19],763.00 ± 31.79 ng/mL
same,Stability: Accuracy (RE%),[6]; [20],−2.00%
same,Stability: Mean ± SD measured concentration,[6]; [20],"1,470.00 ± 59.67 ng/ml"
same,Stability: Accuracy (RE%),[6]; [21],−1.70%
same,Stability: Mean ± SD measured concentration,[6]; [21],9.83 ± 0.95 ng/mL
same,Stability: Accuracy (RE%),[6]; [22],−3.65%
same,Stability: Mean ± SD measured concentration,[6]; [22],770.83 ± 18.66 ng/mL
same,Stability: Accuracy (RE%),[6]; [23],0.56%
same,Stability: Mean ± SD measured concentration,[6]; [23],"1,508.33 ± 72.78 ng/ml"
same,Stability: Accuracy (RE%),[6]; [24],−1.12%
same,Stability: Mean ± SD measured concentration,[6]; [24],9.89 ± 0.95 ng/mL
same,Stability: Accuracy (RE%),[6]; [25],−1.35%
same,Stability: Mean ± SD measured concentration,[6]; [25],789.17 ± 38.83 ng/mL
same,Stability: Accuracy (RE%),[6]; [26],−2.11%
same,Stability: Mean ± SD measured concentration,[6]; [26],"1,468.33± 53.45 ng/ml"
CNC(=O)c1cc(Oc2ccc(NC(=O)Nc3ccc(Cl)c(C(F)(F)F)c3)cc2)ccn1 [Sorafenib],HR (overall survival versus control group),"[7]; 95% confidence interval [0.55–0.87], P < 0.001",0.69
same,median overall survival,"[7]; patients in the sorafenib group, phase 3 versus placebo",10.7 months
same,administered dose eliminated as oxidative metabolites,[8],less than 5%
same,administered dose removed from the body through glucuronidation,[8],15%
same,downregulation of mRNA expression of Ugt2b7,[9]; rat intestine,68.3%
same,effect on the expression of Ugt2b7,[9]; rat liver,did not significantly affect
same,AUC(0-inf),"[10]; Sprague-Dawley, rat, plasma, po, 100 mg/kg",20600 ng·h/mL
same,AUC(0-t),[10]; [27],37000 ng·h/mL
same,AUC(0-t),[10]; [28],33500 ng·h/mL
same,AUC(0-t),[10]; [29],20000 ng·h/mL
same,Cmax,[10]; [27],1860 ng/mL
same,Cmax,[10]; [28],1230 ng/mL
same,Cmax,[10]; [29],967 ± 176 ng/mL
same,MRT last,[10]; [27],28.7 ± 11.5 h
same,MRT last,[10]; [28],51 ± 11.1 h
same,MRT last,[10]; [29],37.2 ± 11.4 h
same,MRT inf,[10]; [28],66 ± 24.8 h
same,MRT inf,[10]; [29],40.5 ± 13.4 h
same,Tmax,[10]; [28],5.67 ± 2.58 h
same,Tmax,[10]; [29],4.33 ± 2.07 h
same,half-life,"[10]; Sprague-Dawley, rat, plasma, po, 100 mg/kg, sorafenib 100 mg/kg after empagliflozin […] for 7 consecutive days",47.6 ± 32.2 h
same,half-life,"[10]; Sprague-Dawley, rat, plasma, po, 100 mg/kg, sorafenib 100 mg/kg after henagliflozin 1 mg/kg for 7 consecutive days",28.6 ± 21.7 h
same,half-life,"[10]; Sprague-Dawley, rat, plasma, po, 100 mg/kg, sorafenib 100 mg/kg by gavage, alone",18.7 ± 4.85 h
same,decrease of CLz/F of sorafenib,"[10]; rats, after empagliflozin, versus control group",45%
same,increase of AUC0–t of sorafenib,[10]; [30],84%
same,increase of AUC0–∞ of sorafenib,[10]; [30],93%
same,increase of Cmax of sorafenib,[10]; [30],92%
same,increase of AUC0–t of sorafenib,[10]; [31],67%
same,increase of AUC0–∞ of sorafenib,[10]; [31],80%
same,CLz,[10]; [32],53.3 ± 33.5 mL/min/kg
same,Vz,[10]; [32],201.55 ± 161.11 L/kg
same,CLz,[10]; [33],46.8 ± 10.8 mL/min/kg
same,Vz,[10]; [33],110.19 ± 73.12 L/kg
same,CLz,[10]; [34],97 ± 43.2 mL/min/kg
same,Vz,[10]; [34],93.83 ± 63.20 L/kg

# Reference: PMC12248229 (PeerJ, 2025)
